According to paper PMC8419023 (Structure (London, England : 1993), 2021):
Each block holds one substance with its values, some of them ahead of it. No end group written: not given here.

Columns and labels:
cyclin A = assay: GST pull down, cyclin A in isolation; format: binding, human; settings: HEPES pH 7.5; 1 h, 4°C; SDS-PAGE; two experiments; Figure 1C
How it was run: (§1)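 Bacterially expressed proteins: CDK2 (1–298) as a GST fusion, cyclin A (1–432 or 173–432) as a 6XHis fusion. […] Incubated 1 h at 4 °C with mild agitation, washed three times in binding buffer, and bound material analysed by SDS-PAGE; repeated 2–3 times.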

CDK2 = assay: GST pull down, CDK2 in isolation; format: binding, human; settings: HEPES pH 7.5; 1 h, 4°C; SDS-PAGE; two experiments; Figure 1C
CDK2-cyclin A [1] = biological target: CDK2-cyclin A (Homo sapiens, UniProt P20248+P24941); assay: GST pull down, CDK2-cyclin A; format: binding; settings: 1 h, 4°C, SDS-PAGE, two experiments; for binding of GST-tagged Skp2 N-terminal fragments to CDK2-cyclin A^1−432: GST pull-down, Figure 4B; for binding of N-terminal deletions to GST:CDK2-cyclin A: GST CDK2-cyclin A^173−432 with Skp1-Skp2 deletions, Figure 1D
How it was run: as §1

CDK2-cyclin A^173−432 = assay: Protein kinase assay, Bora^1−224 phosphorylation by CDK2-cyclin A; format: biochemical, human; settings: 3 nM CDK2-cyclin A, 30°C, 30 min, Figure 7A
[2] = biological target: CDK2-cyclin A (Surface 2, hydrophobic patch); assay: Fluorescence polarization displacement of FITC-p27^27−36 from CDK2-cyclin A; format: binding, human; settings: 25 nM FITC-p27^27−36, CDK2-cyclin A 6.25 μM, HEPES pH 7.5, 30 min, N=4
CDK2-cyclin A [3] = settings: ref Ji et al., 2006; cited from earlier work

concentration for complete inhibition of Bora phosphorylation (CDK2-cyclin A^173−432; 10 μM Bora^1–224, 0.75 mM ATP [γ−^32P], pH 7.5, phosphoimager): 10 µM
IC50 ([2]; Figure 3E): 5.3 µM
IC50 ([2]; Figure 4F): 5.8 µM
Substance: Skp2^1−424: full-length Skp2 in complex with Skp1
inhibition of phosphorylation of RxL containing substrate (in words) (CDK2-cyclin A^173−432; Bora^1–224): completely inhibit Bora phosphorylation in vitro in a manner dependent on its N-terminus

binding of GST-tagged Skp2 N-terminal fragments to CDK2-cyclin A^1−432 (CDK2-cyclin A [1]): did not affect binding to CDK2-cyclin A
Substance: Skp2^17−43: GST-tagged Skp2 fragment 17–43 (ATSFTWGWDSSKTSELLSGMGVSALEK; also: GST-tagged (end not given here))

binding of GST-tagged Skp2 N-terminal fragments to CDK2-cyclin A^1−432 (CDK2-cyclin A [1]): did abolish binding
Substance: Skp2^28−43: GST-tagged Skp2 fragment 28–43 (KTSELLSGMGVSALEK; also: GST-tagged (end not given here))

The remaining lines, values behind:

Substance: GST-Skp2^1−424: GST-tagged full-length Skp2
pull down of cyclin A in isolation (cyclin A): could also pull down cyclin A in isolation
pull down of CDK2 in isolation (CDK2): not CDK2 in isolation

Substance: Skp2^1−29: GST-tagged Skp2 fragment 1–29 (MHRKHLQEIPDLSSNVATSFTWGWDSSKT; also: GST-tagged (end not given here))
binding of GST-tagged Skp2 N-terminal fragments to CDK2-cyclin A^1−432 (CDK2-cyclin A [1]): A major loss of binding to CDK2-cyclin A

Substance: Skp2^Δ1−16: Skp2 with residues 1 to 16 deleted
binding of N-terminal deletions to GST:CDK2-cyclin A (CDK2-cyclin A [1]): had no effect on CDK2-cyclin A binding

Substance: Skp2^Δ1−28: Skp2 with residues 1 to 28 deleted
binding of N-terminal deletions to GST:CDK2-cyclin A (CDK2-cyclin A [1]): caused a decrease in CDK2-cyclin A binding

Substance: p21: CDK inhibitor p21
competition with the N-terminus of Skp2 (CDK2-cyclin A [3]): compete with the N-terminus of Skp2 for binding to CDK2-cyclin A
